≈ marks a conversion by molar mass, not a printed value.
Columns and labels:
Type in all cases: functional
Athelia rolfsii = assay: Fungicidal activity against Athelia rolfsii by poisoned food technique; settings: Agroathelia rolfsii; read-out: ED50 (the source's name)
Fusarium oxysporum = assay: Fungicidal activity against Fusarium oxysporum by poisoned food technique; settings: read-out: ED50 (the source's name)
Macrophomina phaseolina = assay: Fungicidal activity against Rhizoctonia bataticola by poisoned food technique; settings: read-out: ED50 (the source's name)
Spodoptera litura [1] = assay: Insecticidal activity against third-instar larval stage of Spodoptera litura assessed as mortality at 0.1% applied topically on the ventral side of the larvae measured after 24 hr by contact method
In short: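 Field-collected larvae are reared in the lab at 27 ± 1 °C and 70% RH. Two microliters of a 0.1% dichloromethane solution is applied to the ventral side. Ten treated larvae are kept per glass bottle and fed fresh castor leaves. Mortality is recorded at 24 h. Triplicate, solvent control.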

Rhizoctonia solani = assay: Fungicidal activity against Rhizoctonia solani by poisoned food technique; settings: read-out: ED50 (the source's name)
Spodoptera litura [2] = assay: Insecticidal activity against third-instar larval stage of prestarved Spodoptera litura in castor leaf assessed as mortality at 0.1% treated for 2 secs before larval infestation measured after 24 hr by feeding method
In short: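 Castor leaf is dipped 2 s in 0.1% compound solution, air-dried, and placed on moist filter paper in 9 cm Petri plates. Larvae starved 4 h beforehand are released singly, one per plate. Thirty replicates per treatment, solvent control. Mortality is scored after 24 h.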

Alternaria porri = assay: Fungicidal activity against Alternaria porri by poisoned food technique; settings: read-out: ED50 (the source's name)
Callosobruchus maculatus = assay: Insecticidal activity against adult Callosobruchus maculatus assessed as mortality at 0.1% at 27 +/-1 degC after 24 hr by contact based film residue method
In short: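 Lab-reared adults, 2-5 days old, exposed to a dry film: 1 mL of 0.1% compound solution in dichloromethane is swirled in a 90 mm Petri plate and dried 3-5 min. Ten adults per plate are held at 27 ± 1 °C and 70% RH. Mortality is scored at 24 h, with no response to touch counted as dead. Triplicates, solvent control, malathion reference.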

Row | SMILES | EC50 (Athelia rolfsii) [µg/mL] | EC50 (Fusarium oxysporum) [µg/mL] | EC50 (Macrophomina phaseolina) [µg/mL] | mortality (Spodoptera litura [1]) [%] | EC50 (Rhizoctonia solani) [µg/mL] | mortality (Spodoptera litura [2]) [%] | EC50 (Alternaria porri) [µg/mL] | mortality (Callosobruchus maculatus) [%]
1 | CCn1cc(C(=O)N/N=C/c2cccc3ccccc23)c(=O)c2ccc(C)nc21 | 259 (≈ 674 µM) | 134 (≈ 350 µM) | 316 (≈ 821 µM) | 10 | 226 (≈ 589 µM) | 90 | 115 (≈ 300 µM) | 0
2 | C/C=C/C=N/NC(=O)c1cn(CC)c2nc(C)ccc2c1=O | 204 (≈ 683 µM) | 95.4 (≈ 320 µM) | 324 (≈ 1090 µM) |  | 248 (≈ 830 µM) | 60 | 89.8 (≈ 301 µM) | 0
3 | CCn1cc(C(=O)N/N=C/c2ccccc2C)c(=O)c2ccc(C)nc21 | 346 (≈ 993 µM) | 129 (≈ 369 µM) | 533 (≈ 1530 µM) |  | 408 (≈ 1170 µM) | 0 | 109 (≈ 313 µM) | 10
4 | CCn1cc(C(=O)N/N=C/c2cccc(C)c2)c(=O)c2ccc(C)nc21 | 298 (≈ 854 µM) | 103 (≈ 296 µM) | 322 (≈ 924 µM) |  | 301 (≈ 865 µM) | 80 | 66.9 (≈ 192 µM) | 60
5 | CCn1cc(C(=O)N/N=C/c2ccc(C)cc2)c(=O)c2ccc(C)nc21 | 374 (≈ 1070 µM) | 195 (≈ 560 µM) | 378 (≈ 1080 µM) | 10 | 372 (≈ 1070 µM) | 70 | 87.3 (≈ 251 µM) | 20
6 | CCn1cc(C(=O)N/N=C/c2ccc(C(C)C)cc2)c(=O)c2ccc(C)nc21 | 464 (≈ 1230 µM) | 277 (≈ 736 µM) | 453 (≈ 1200 µM) |  | 252 (≈ 671 µM) | 10 | 124 (≈ 331 µM) | 20
7 | CCn1cc(C(=O)N/N=C/c2ccc(Cl)cc2Cl)c(=O)c2ccc(C)nc21 | 541 (≈ 1340 µM) | 121 (≈ 300 µM) | 495 (≈ 1230 µM) |  | 354 (≈ 877 µM) | 100 | 119 (≈ 296 µM) | 40
8 | CCn1cc(C(=O)N/N=C/c2c(Cl)cccc2Cl)c(=O)c2ccc(C)nc21 | 282 (≈ 701 µM) | 114 (≈ 283 µM) | 255 (≈ 633 µM) | 10 | 298 (≈ 738 µM) | 100 | 87.2 (≈ 216 µM) | 30
9 | CCn1cc(C(=O)N/N=C/c2ccc(O)cc2O)c(=O)c2ccc(C)nc21 | 397 (≈ 1080 µM) | 196 (≈ 536 µM) | 650 (≈ 1770 µM) |  | 342 (≈ 932 µM) | 40 | 144 (≈ 392 µM) | 25
10 | CCn1cc(C(=O)N/N=C/c2ccc(OC)cc2OC)c(=O)c2ccc(C)nc21 | 375 (≈ 950 µM) | 176 (≈ 447 µM) | 382 (≈ 969 µM) | 10 | 188 (≈ 477 µM) | 100 | 131 (≈ 332 µM) | 12
11 | CCn1cc(C(=O)N/N=C/c2ccc(OC)c(OC)c2)c(=O)c2ccc(C)nc21 | 359 (≈ 909 µM) | 137 (≈ 346 µM) | 285 (≈ 722 µM) |  | 172 (≈ 435 µM) | 40 | 102 (≈ 259 µM) | 10
12 | CCn1cc(C(=O)N/N=C/c2ccc(O)c(OC)c2)c(=O)c2ccc(C)nc21 | 460 (≈ 1210 µM) | 377 (≈ 991 µM) | 528 (≈ 1390 µM) | 20 | 317 (≈ 833 µM) | 100 | 128 (≈ 337 µM) | 20
13 | CCOc1cc(/C=N/NC(=O)c2cn(CC)c3nc(C)ccc3c2=O)ccc1O | 384 (≈ 974 µM) | 185 (≈ 469 µM) | 400 (≈ 1010 µM) | 10 | 356 (≈ 903 µM) | 90 | 92.1 (≈ 234 µM) | 22
14 | CCn1cc(C(=O)N/N=C/c2cc(OC)c(OC)c(OC)c2)c(=O)c2ccc(C)nc21 | 186 (≈ 438 µM) | 102 (≈ 241 µM) | 201 (≈ 474 µM) | 10 | 174 (≈ 409 µM) | 90 | 79.4 (≈ 187 µM) | 10
15 | CCn1cc(C(=O)N/N=C/c2ccccn2)c(=O)c2ccc(C)nc21 | 198 (≈ 590 µM) | 79.1 (≈ 236 µM) | 372 (≈ 1110 µM) |  | 170 (≈ 508 µM) | 100 | 77.3 (≈ 230 µM) | 10
16 | CCn1cc(C(=O)N/N=C/c2ccc(F)cc2)c(=O)c2ccc(C)nc21 | 220 (≈ 624 µM) | 79.9 (≈ 227 µM) | 244 (≈ 692 µM) |  | 234 (≈ 665 µM) | 50 | 64.8 (≈ 184 µM) | 10
17 | CCn1cc(C(=O)N/N=C/c2cccc(Cl)c2)c(=O)c2ccc(C)nc21 | 439 (≈ 1190 µM) | 132 (≈ 358 µM) | 504 (≈ 1370 µM) |  | 394 (≈ 1070 µM) | 90 | 98.8 (≈ 268 µM) | 10
18 | CCn1cc(C(=O)N/N=C/c2ccc(Cl)cc2)c(=O)c2ccc(C)nc21 | 438 (≈ 1190 µM) | 119 (≈ 322 µM) | 371 (≈ 1000 µM) |  | 308 (≈ 834 µM) | 40 | 87.2 (≈ 236 µM) | 10
19 | CCn1cc(C(=O)N/N=C/c2cccc(Br)c2)c(=O)c2ccc(C)nc21 | 380 (≈ 920 µM) | 209 (≈ 506 µM) | 628 (≈ 1520 µM) | 10 | 439 (≈ 1060 µM) | 20 | 125 (≈ 303 µM) | 20
20 | CCn1cc(C(=O)N/N=C/c2cccc([N+](=O)[O-])c2)c(=O)c2ccc(C)nc21 | 287 (≈ 756 µM) | 212 (≈ 559 µM) | 272 (≈ 716 µM) |  | 245 (≈ 645 µM) | 80 | 89 (≈ 235 µM) | 10
21 | CCn1cc(C(=O)N/N=C/c2ccc([N+](=O)[O-])cc2)c(=O)c2ccc(C)nc21 | 464 (≈ 1220 µM) | 125 (≈ 330 µM) | 575 (≈ 1520 µM) | 10 | 226 (≈ 595 µM) | 90 | 70.1 (≈ 185 µM) | 10
22 | CCn1cc(C(=O)N/N=C/c2ccc(O)cc2)c(=O)c2ccc(C)nc21 | 364 (≈ 1040 µM) | 181 (≈ 517 µM) | 308 (≈ 878 µM) | 10 | 330 (≈ 943 µM) | 70 | 146 (≈ 416 µM) | 40
23 | CCn1cc(C(=O)N/N=C/c2cccc(OC)c2)c(=O)c2ccc(C)nc21 | 242 (≈ 665 µM) | 63.1 (≈ 173 µM) | 210 (≈ 575 µM) |  | 157 (≈ 432 µM) | 10 | 57.6 (≈ 158 µM) | 10
24 | CC1(C)C(C=C(Cl)Cl)C1C(=O)OC(C#N)c1cccc(Oc2ccccc2)c1 (stereo not drawn) [ALPHA-CYPERMETHRIN] |  |  |  |  |  | 100 |  | 
25 | CCCCC(O)(Cn1cncn1)c1ccc(Cl)cc1Cl (configuration not stated) [HEXACONAZOLE] | 13 (≈ 41.4 µM) | 20.6 (≈ 65.6 µM) | 4.4 (≈ 14 µM) |  | 18.3 (≈ 58.2 µM) |  | 25.5 (≈ 81.2 µM) | 
